Source: PubChem BioAssay
A selection: hits, their analogues and other compounds. The true share with any hit is near 5%.
CSC inhib: blocks cancer stem cells; cancer stem cell-like cells viability, luminescence; inhibition, % at 7.5 µM; hit rate 1.1% among 300,000; in the data active = inhibition above about 75%; inconclusive = no clear call, values can overlap the other calls; tested in HMLE shEcad cells
XBP1 UPR activ: activators of adaptive arm of unfolded protein response (XBP1). CHO-XBP1 luciferase reporter, IRE1-XBP1 UPR activation, luminescence; percent of tunicamycin response, DMSO as zero. activation, % at 20 µM. hit rate 0.33% among 330,000. AID 463104;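 active = versus positive control, 20 µM dose yields 30% or more activation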
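Material: IRE1-XBP1 luciferase reporter CHO line / Quantity: one thousand reporter cells per well / Buffer or medium: F12 with 10% serum / Compound: 20 µM single concentration, DMSO 1% / Times: 6 h treatment, 37 °C / Detection: Steady-Glo luciferase glow luminescence, 10 min after reagent addition / Benchmarks: tunicamycin high, DMSO low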
Mdm2 MdmX PPI: disrupts the human Mdm2-MdmX interaction. SaOS-2 split-luciferase Mdm2/MdmX complementation, luminescence. inhibition, % at 8 µM. O15151+Q00987. hit rate 3% among 330,000;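 active = inhibition of at least 50% at 8 µM in the primary screen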
Target sequence (O15151 whole entry, looked up): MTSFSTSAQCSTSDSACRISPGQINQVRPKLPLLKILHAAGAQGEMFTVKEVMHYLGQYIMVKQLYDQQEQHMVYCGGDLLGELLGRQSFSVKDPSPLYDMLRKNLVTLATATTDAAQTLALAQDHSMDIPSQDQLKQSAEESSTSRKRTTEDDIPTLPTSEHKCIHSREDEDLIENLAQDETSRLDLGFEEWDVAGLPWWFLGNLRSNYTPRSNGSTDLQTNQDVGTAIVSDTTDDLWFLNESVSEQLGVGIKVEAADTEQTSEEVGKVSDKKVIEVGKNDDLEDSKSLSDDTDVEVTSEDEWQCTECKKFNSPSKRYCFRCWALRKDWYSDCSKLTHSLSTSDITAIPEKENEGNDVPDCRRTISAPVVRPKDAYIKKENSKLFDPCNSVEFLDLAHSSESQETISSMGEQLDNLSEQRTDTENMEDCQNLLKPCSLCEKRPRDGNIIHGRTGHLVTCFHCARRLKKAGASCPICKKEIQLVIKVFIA
Target sequence (Q00987 whole entry, looked up): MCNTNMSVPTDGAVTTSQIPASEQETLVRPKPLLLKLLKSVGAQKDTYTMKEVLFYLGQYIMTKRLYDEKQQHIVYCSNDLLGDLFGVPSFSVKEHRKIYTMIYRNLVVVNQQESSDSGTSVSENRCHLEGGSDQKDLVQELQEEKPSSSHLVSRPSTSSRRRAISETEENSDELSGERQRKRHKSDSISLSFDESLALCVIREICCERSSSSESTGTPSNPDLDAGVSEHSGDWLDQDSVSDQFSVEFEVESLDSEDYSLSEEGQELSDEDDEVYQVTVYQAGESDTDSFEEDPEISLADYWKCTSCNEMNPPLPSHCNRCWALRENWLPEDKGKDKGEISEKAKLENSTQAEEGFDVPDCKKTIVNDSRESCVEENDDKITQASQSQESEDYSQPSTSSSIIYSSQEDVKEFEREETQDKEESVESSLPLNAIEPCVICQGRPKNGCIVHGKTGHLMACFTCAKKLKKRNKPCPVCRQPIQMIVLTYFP
Beta apoptosis: beta cell apoptosis inhibition; INS-1E cytokine-induced death, ATP luminescence, 48 h; percent of positive-control rescue, neutral wells zero; protection from apoptosis, % (concentration not given with the values); hit rate 0.8% among 300,000; AID 435005;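 active = Every replicate reaches about 75%, or at least half do and their mean reaches it too, limit read from the data; inconclusive = At least half of replicates reach the limit but their mean does not; inactive = Under half of replicates reach the limit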;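 note: higher means more ATP so stronger rescue from cytokine killing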
T cruzi repl: T. cruzi replication inhibition; T. cruzi beta-gal in NIH3T3, luminescence, 90 h; inhibition, % (concentration not given with the values); hit rate 1.4% among 300,000;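 active = mean inhibition across valid replicates above about 55%, limit read from the data; inconclusive = mean below that limit but half or more replicates reach it; inactive = mean below it, under half of replicates reach it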;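 note: signal also drops with host cell toxicity which is not excluded here; higher percent means less beta-gal luminescence so fewer parasites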
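Incubation – ≥90 h infection period, 3 h prior cell attachment · System – NIH/3T3 fibroblasts plus reporter T. cruzi · Doses – compound pinned at 50 nL/well, DMSO · Read-out basis – percent inhibition of parasite-derived β-gal signal · Signal – luminescent β-galactosidase signal after 60 min lysis · Also added – 5000 T. cruzi trypomastigotes/well · Medium – Low-serum DMEM with 2% FBS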
UPR CHOP act: activators of apoptotic arm of unfolded protein response (CHOP); CHO-CHOP luciferase reporter, UPR activation, luminescence; percent of tunicamycin response over DMSO baseline; activation, % at 10 µM; hit rate 0.34% among 330,000;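 active = at 10 µM dose, activation of 40% or more, normalized to positive control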
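Test system: CHO CHOP reporter cells. Input: 500 CHO-CHOP cells per well. Medium: F12 with 10% FBS. Technique: luciferase luminescence. Measure: percent activation relative to tunicamycin control. Dosing: 10 µM compound, 0.5% DMSO. Timing: 16-18 h cell attachment, then 6 h compound exposure, 37 °C.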
Mdm2-MdmX conf: human Mdm2/MdmX binding inhibition, confirmed. luminescent assay. inhibition, % at 8 µM. hit rate 55% among 10,000. shares compounds with Mdm2 MdmX PPI; in the data active = inhibition above about 40%
Full FLuc ctr: inhibits full-length luciferase, flagging false Mdm2/MdmX hits; shares compounds with Mdm2 MdmX PPI; SaOS-2 full-length luciferase counterscreen, luminescence; inhibition, % at 8 µM; hit rate 77% among 6,200; AID 504607;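 active = mean inhibition at 8 µM reaching about 37%, which flags the compound as non-specific, limit read from the data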;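 note: p53-null SaOS-2 cells with luciferase driven by a doxycycline-inducible promoter; compound on cells about two nights before reading with doxycycline added after day one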
Each line names hits and unclear results; the compound was inactive in the other large screens (follow-up assays come after a bar, where shown).

O=C(Nc1cccc(-c2ccc(N3CCCCC3)nn2)c1)C(F)(F)F	Mdm2 MdmX PPI 60 | Mdm2-MdmX conf 45 | Full FLuc ctr 74
Cc1c(CCC(C)C)c(=O)n2c([nH]c3ccccc32)c1C#N	Mdm2 MdmX PPI 72.6 | Mdm2-MdmX conf 53.1 | Full FLuc ctr 44.8
N/C(=N\NC(=O)c1sccc1OCc1ccc(Cl)cc1Cl)c1ccccn1	Mdm2 MdmX PPI 62, Beta apoptosis 78 | Mdm2-MdmX conf 65 | Full FLuc ctr inactive
COc1cccc(C2C3=C(N=c4s/c(=C\c5ccccc5O)c(=O)n42)c2ccccc2CC3)c1OC (stereo not drawn)	XBP1 UPR activ 52.1, Mdm2 MdmX PPI 95.4, UPR CHOP act 104.8 | Mdm2-MdmX conf 50.0 | Full FLuc ctr 52.9
Cc1cc(-c2cc(-c3ccccc3)on2)nc(NCC2CC2)n1	none
CSc1ccccc1NC(=O)CN(C)C(=O)Cc1c(F)cccc1Cl	none
Cc1cc(C(=O)NCCc2ccccc2)c2cc(F)ccc2n1	none
COc1ccc(/C=C/C(=O)OC2CCCCC2CN(C)C)cc1 (stereo not drawn)	none
Cc1cccc(COCC(Cc2ccccc2)N2CCN(C(=O)c3ccc(C(F)(F)F)cc3)CCC2=O)c1 (stereo not drawn)	Mdm2 MdmX PPI 57 | Mdm2-MdmX conf inactive
COc1ccc(CCC(=O)Nc2ccccc2C(F)(F)F)cc1	none
Cc1ccc(NC(=O)Nc2nnc(-c3ccncc3)s2)cc1C	Mdm2 MdmX PPI 93.9 (no result: Beta apoptosis) | Mdm2-MdmX conf 55.6 | Full FLuc ctr inactive
COc1ccc(N2CCN(C(=O)Cn3cnc4c(cnn4-c4ccc(C)cc4)c3=O)CC2)cc1	Mdm2 MdmX PPI 61 | Mdm2-MdmX conf inactive
Nc1ccc(S(=O)(=O)NC(Cc2ccccc2)C(=O)O)cc1 (stereo not drawn)	none
Cc1cc(O)ccc1C1(c2ccc(O)cc2C)OC(=O)c2ccccc21	none
CCC(C)N1CCC2(CC1)N=c1c(c3c4c5c(C)c(O)c3c(O)c1=NC(=O)C(C)=CC=C[C@H](C)[C@H](O)[C@@H](C)[C@@H](O)[C@@H](C)[C@H](OC(C)=O)[C@H](C)[C@@H](OC)C=CO[C@@](C)(O5)C4=O)N2 (stereo partly drawn)	none (no result: T cruzi repl)
O=C(CNC(=S)N(Cc1ccccc1)Cc1cccnc1)NCCc1ccccc1	none
CN(C)c1ccc(/C=C/c2nc3ccccc3s2)cc1	Mdm2 MdmX PPI 64 | Mdm2-MdmX conf inactive
CSc1c(CC(=O)Nc2ccccc2Cl)n(Cc2ccccc2)c2ccccc12	Mdm2 MdmX PPI 58 (no result: T cruzi repl) | Mdm2-MdmX conf inactive
CCOc1cc(C(=O)NC2CCCCCCC2)cc(OCC)c1OCC	none
COC(=O)Nc1ccc(S(=O)(=O)N2CCC(C(=O)NC3CCCCC3)CC2)cc1	none
COc1cc(-c2cc(-c3ccc(O)cc3)nc(N)c2C#N)ccc1O	Mdm2 MdmX PPI 81 | Mdm2-MdmX conf 54 | Full FLuc ctr 92
COc1cc2oc3ccc(C#Cc4ccc(N)cc4)cc3c(=O)c2cc1OC	none (no result: XBP1 UPR activ, Mdm2 MdmX PPI, Beta apoptosis, UPR CHOP act)
COc1cc(/C=C/C(=O)O)cc(S(=O)(=O)N2CCN(S(=O)(=O)c3ccc(Cl)cc3)CC2)c1OC	none
COc1cc(SC)ccc1C(=O)Nc1nc2ccccc2[nH]1	Mdm2 MdmX PPI 100, Beta apoptosis 106 | Mdm2-MdmX conf 99 | Full FLuc ctr inactive
CCOC(=O)CCCCCC(=O)Nc1ccc2c(c1)CC(=O)N([C@H](C)CO)C[C@@H](C)[C@H](CN(C)Cc1ccc3c(c1)OCO3)O2	none (no result: CSC inhib, T cruzi repl)
CCOc1cnn(-c2cc(Oc3ccc(C)cc3)ncn2)c(=O)c1Cl	none
O=C(N/N=C/c1c(O)ccc2ccccc12)c1ccc(Br)o1	CSC inhib 156.2, Mdm2 MdmX PPI 87.0, Beta apoptosis 102.5 | Mdm2-MdmX conf 81.3 | Full FLuc ctr 53.6
COc1ccc(/C=C2\SC(=S)N(CCCC(=O)NNC(=O)c3ccccc3O)C2=O)cc1	Mdm2 MdmX PPI 57 | Mdm2-MdmX conf 58 | Full FLuc ctr 46
